Measured values as given in ChEMBL document CHEMBL2203263, “Discovery of a 4-Azetidinyl-1-thiazoyl-cyclohexane CCR2 Antagonist as a Development Candidate” (ACS Med Chem Lett, 2012).
Values belong to the molecule of their own block, whether it stands above or below them. The source made the active and inactive calls. The rule behind the calls is not given here.

Key:
Cavia porcellus [1] = experiment: Cardiotoxicity in anesthetized-Hartley guinea pig assessed as prolongation of corrected QT interval up to cumulative dose of 10 mg/kg, iv by electrocardiographic analysis; assay type: toxicity, organism-based; parameters: dose 10 mg/kg, route intravenous; conditions: in vivo
Summary of the method: (§1)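 Anesthetized guinea pigs received cumulative i.v. doses of 0.1, 0.3, 1, 3 and 10 mg/kg, each as a 5 min infusion at 0, 20, 40, 60 and 80 min. QTc was recorded at each time point as percent change from each animal's baseline. Mean ± SEM, n = 3.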

Cavia porcellus [2] = experiment: Cardiotoxicity in iv dosed anesthetized-Hartley guinea pig assessed as prolongation of corrected QT interval by electrocardiographic analysis; assay type: toxicity, organism-based; conditions: in vivo; summary of the method: as §1
hERG (KCNH2) = hERG (KCNH2) (Homo sapiens, UniProt Q12809); experiment: Inhibition of human ERG expressed in HEK-293 cells assessed as K+-selective outward current at 3 uM at -80 mV holding potential after 5 mins by voltage patch-clamp method; assay type: cell-based, HEK293; conditions: HEK-293 cells expressing human ERG
[3] = biological target: Voltage-gated inwardly rectifying potassium channel KCNH2 (Homo sapiens, UniProt Q12809); experiment: Displacement of [3H]-astemizole from human ERG expressed in HEK293 cells after 1 hr by scintillation counting analysis; assay type: cell-based
Canis familiaris [4] = experiment: Toxicity in anesthetized dog assessed as effect on electrophysiological parameters up to 10 mg/kg, iv; assay type: organism-based, Canis lupus familiaris; parameters: dose 10 mg/kg, route intravenous; conditions: in vivo
Canis familiaris [5] = experiment: Toxicity in anesthetized dog assessed as effect on functional respiratory parameters up to 10 mg/kg, iv; assay type: organism-based, Canis lupus familiaris; parameters: dose 10 mg/kg, route intravenous; conditions: in vivo
Mus musculus [6] = experiment: Antiasthamatic activity in ovalbumin-sensitized mouse model assessed as inhibition of airway eosinophil infiltration at 10 mg/kg, po bid; assay type: functional
Mus musculus [7] = experiment: Inhibition of thioglycollate-induced peritonitis in po dosed human CCR2 knock-in/murine CCR2 knockout mouse assessed as inhibition of leukocytes, monocytes/macrophages and T-lymphocytes influx in to peritoneal cavity administered as bid; assay type: functional
[8] = biological target: C-C chemokine receptor type 2 (Mus musculus, UniProt P51683); experiment: Binding affinity to mouse CCR2
[9] = AUC (last) in rat at 10 mg/kg, po by LC-MS-MS analysis; assay type: ADME, organism-based; parameters: time 0 - last, dose 10 mg/kg, route oral; conditions: plasma
[10] = Cmax in rat at 10 mg/kg, po by LC-MS-MS analysis; assay type: ADME, organism-based; parameters: dose 10 mg/kg, route oral; conditions: in vivo
[11] = Oral bioavailability in rat at 10 mg/kg by LC-MS-MS analysis; assay type: ADME, organism-based; conditions: in vivo
[12] = AUC (last) in mouse at 10 mg/kg, po by LC-MS-MS analysis; assay type: ADME, organism-based; parameters: time 0 - last, dose 10 mg/kg, route oral; conditions: plasma
[13] = Cmax in mouse at 10 mg/kg, po by LC-MS-MS analysis; assay type: ADME, organism-based; parameters: dose 10 mg/kg, route oral; conditions: in vivo
[14] = Oral bioavailability in mouse at 10 mg/kg by LC-MS-MS analysis; assay type: ADME, organism-based; conditions: in vivo
[15] = AUC (last) in monkey at 7.2 mg/kg, po by LC-MS-MS analysis; assay type: ADME, organism-based, Macaca mulatta; parameters: time 0 - last, dose 7.2 mg/kg, route oral; conditions: rhesus monkey, plasma
[16] = Cmax in monkey at 7.2 mg/kg, po by LC-MS-MS analysis; assay type: ADME, organism-based, Macaca mulatta; parameters: dose 7.2 mg/kg, route oral; conditions: rhesus monkey, in vivo
[17] = Oral bioavailability in monkey at 7.2 mg/kg by LC-MS-MS analysis; assay type: ADME, organism-based, Macaca mulatta; conditions: rhesus monkey, in vivo
[18] = AUC (last) in dog at 6.7 mg/kg, po by LC-MS-MS analysis; assay type: ADME, organism-based, Canis lupus familiaris; parameters: time 0 - last, dose 6.7 mg/kg, route oral; conditions: plasma
Summary of the method: (§2)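 Single oral dose of 6.7 mg/kg given to dogs as a suspension/solution in 0.5% methocel vehicle. AUC was taken to the last sampled time point.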

[19] = Cmax in dog at 6.7 mg/kg, po by LC-MS-MS analysis; assay type: ADME, organism-based, Canis lupus familiaris; parameters: dose 6.7 mg/kg, route oral; conditions: in vivo; summary of the method: as §2
[20] = Oral bioavailability in dog at 6.7 mg/kg by LC-MS-MS analysis; assay type: ADME, organism-based, Canis lupus familiaris; conditions: in vivo; summary of the method: as §2
[21] = biological target: T1, CX3C chemokine receptor 1 (Homo sapiens) (UniProt P49238); experiment: Binding affinity against CX3CR1 at 25 uM
T1 sequence (whole entry): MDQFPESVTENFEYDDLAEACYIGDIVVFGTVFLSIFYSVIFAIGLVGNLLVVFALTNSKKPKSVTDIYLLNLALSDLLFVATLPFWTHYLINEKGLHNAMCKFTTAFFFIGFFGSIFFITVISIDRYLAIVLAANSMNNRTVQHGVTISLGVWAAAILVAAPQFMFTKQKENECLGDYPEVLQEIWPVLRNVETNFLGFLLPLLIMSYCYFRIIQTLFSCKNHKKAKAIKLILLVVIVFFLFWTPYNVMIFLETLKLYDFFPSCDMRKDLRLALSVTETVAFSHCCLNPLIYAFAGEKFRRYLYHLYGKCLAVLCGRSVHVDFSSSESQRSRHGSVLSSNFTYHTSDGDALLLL

[22] = biological target: T2, C-X-C chemokine receptor type 2 (Homo sapiens) (UniProt P25025); experiment: Binding affinity against CXCR2 at 25 uM
T2 sequence (whole entry): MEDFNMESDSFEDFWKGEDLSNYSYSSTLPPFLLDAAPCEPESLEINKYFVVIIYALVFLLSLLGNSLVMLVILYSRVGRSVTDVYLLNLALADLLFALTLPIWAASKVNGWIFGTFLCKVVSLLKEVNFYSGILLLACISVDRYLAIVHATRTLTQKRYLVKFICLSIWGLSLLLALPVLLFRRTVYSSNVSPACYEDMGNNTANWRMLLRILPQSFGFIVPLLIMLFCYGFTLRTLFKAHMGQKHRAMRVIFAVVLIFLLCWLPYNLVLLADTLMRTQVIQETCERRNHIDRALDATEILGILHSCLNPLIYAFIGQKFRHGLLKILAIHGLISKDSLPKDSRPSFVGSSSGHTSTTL

[23] = biological target: C-X-C chemokine receptor type 4 (Homo sapiens) (UniProt P61073); experiment: Binding affinity against CXCR4 at 25 uM
[24] = biological target: T3, C-X-C chemokine receptor type 1 (Homo sapiens) (UniProt P25024); experiment: Binding affinity against CXCR1 at 25 uM
T3 sequence (whole entry): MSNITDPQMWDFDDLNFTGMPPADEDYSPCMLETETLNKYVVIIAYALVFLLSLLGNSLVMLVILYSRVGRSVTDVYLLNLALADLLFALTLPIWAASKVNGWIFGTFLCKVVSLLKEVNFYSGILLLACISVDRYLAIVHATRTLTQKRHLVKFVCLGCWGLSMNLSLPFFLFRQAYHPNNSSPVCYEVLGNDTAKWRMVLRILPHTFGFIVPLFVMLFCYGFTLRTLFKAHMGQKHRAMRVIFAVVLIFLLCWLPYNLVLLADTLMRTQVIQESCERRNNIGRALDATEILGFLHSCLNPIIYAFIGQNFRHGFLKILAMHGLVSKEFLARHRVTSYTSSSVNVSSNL

[25] = biological target: C-C chemokine receptor type 5 (Homo sapiens) (UniProt P51681); experiment: Binding affinity against CCR5 at 25 uM
[26] = biological target: T4, C-C chemokine receptor type 3 (Homo sapiens) (UniProt P51677); experiment: Binding affinity against CCR3 at 25 uM
T4 sequence (whole entry): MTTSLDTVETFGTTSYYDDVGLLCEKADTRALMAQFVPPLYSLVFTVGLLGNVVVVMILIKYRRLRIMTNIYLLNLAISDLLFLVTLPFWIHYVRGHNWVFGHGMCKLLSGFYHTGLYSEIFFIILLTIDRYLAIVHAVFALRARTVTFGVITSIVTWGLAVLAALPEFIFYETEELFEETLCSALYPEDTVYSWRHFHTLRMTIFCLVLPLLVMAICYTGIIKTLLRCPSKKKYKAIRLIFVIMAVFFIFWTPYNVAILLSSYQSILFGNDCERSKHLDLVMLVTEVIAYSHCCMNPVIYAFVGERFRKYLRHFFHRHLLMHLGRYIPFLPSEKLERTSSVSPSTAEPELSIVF

[27] = biological target: T5, C-C chemokine receptor type 4 (Homo sapiens) (UniProt P51679); experiment: Binding affinity against CCR4 at 25 uM
T5 sequence (whole entry): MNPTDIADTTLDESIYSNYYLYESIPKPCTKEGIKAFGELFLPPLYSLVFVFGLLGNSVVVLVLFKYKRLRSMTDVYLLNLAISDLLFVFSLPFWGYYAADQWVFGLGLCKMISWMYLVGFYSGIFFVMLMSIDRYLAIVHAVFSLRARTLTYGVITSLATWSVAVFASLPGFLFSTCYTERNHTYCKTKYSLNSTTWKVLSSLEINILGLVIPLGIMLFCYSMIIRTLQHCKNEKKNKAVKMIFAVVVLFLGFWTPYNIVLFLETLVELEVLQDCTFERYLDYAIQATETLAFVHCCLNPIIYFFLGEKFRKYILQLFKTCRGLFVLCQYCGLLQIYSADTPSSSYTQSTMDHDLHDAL

[28] = biological target: T6, C-C chemokine receptor type 1 (Homo sapiens) (UniProt P32246); experiment: Binding affinity against CCR1 at 25 uM
T6 sequence (whole entry): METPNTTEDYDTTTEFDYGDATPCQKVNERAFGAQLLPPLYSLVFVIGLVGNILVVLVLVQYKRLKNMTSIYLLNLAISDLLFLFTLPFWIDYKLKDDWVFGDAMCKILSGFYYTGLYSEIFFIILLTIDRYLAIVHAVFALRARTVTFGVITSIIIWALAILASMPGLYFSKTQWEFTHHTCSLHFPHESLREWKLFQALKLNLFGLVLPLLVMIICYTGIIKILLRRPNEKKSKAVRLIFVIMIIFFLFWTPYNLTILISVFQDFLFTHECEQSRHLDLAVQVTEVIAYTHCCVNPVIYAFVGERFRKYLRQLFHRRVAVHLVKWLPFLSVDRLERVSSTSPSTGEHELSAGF

Canis familiaris [29] = experiment: Cardiotoxicity in anesthetized dog assessed as effect on ECG morphology up to 10 mg/kg, iv; assay type: toxicity, organism-based, Canis lupus familiaris; parameters: dose 10 mg/kg, route intravenous; conditions: in vivo
Canis familiaris [30] = experiment: Toxicity in anesthetized dog assessed as effect on cardiohemodynamic parameters up to 10 mg/kg, iv; assay type: organism-based, Canis lupus familiaris; parameters: dose 10 mg/kg, route intravenous; conditions: in vivo
Cavia porcellus [31] = experiment: Cardiotoxicity in anesthetized Hartley guinea pig assessed as prolongation of corrected QT interval up to cumulative dose of 10 mg/kg, iv by electrocardiographic analysis; assay type: toxicity, organism-based; parameters: dose 10 mg/kg, route intravenous; conditions: in vivo; summary of the method: as §1
[32] = Plasma concentration in Hartley guinea pig up to cumulative dose of 10 mg/kg, iv by LC-MS-MS analysis; assay type: ADME, organism-based, Cavia porcellus; parameters: dose 10 mg/kg, route intravenous; conditions: in vivo
Summary of the method: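 Plasma drug level was taken from the anesthetized guinea pig QTc study. Dosing was cumulative i.v. (0.1, 0.3, 1, 3, 10 mg/kg), each dose a 5 min infusion at 20 min intervals, up to 10 mg/kg.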

hERG (KCNH2), sequence (Q12809 whole entry): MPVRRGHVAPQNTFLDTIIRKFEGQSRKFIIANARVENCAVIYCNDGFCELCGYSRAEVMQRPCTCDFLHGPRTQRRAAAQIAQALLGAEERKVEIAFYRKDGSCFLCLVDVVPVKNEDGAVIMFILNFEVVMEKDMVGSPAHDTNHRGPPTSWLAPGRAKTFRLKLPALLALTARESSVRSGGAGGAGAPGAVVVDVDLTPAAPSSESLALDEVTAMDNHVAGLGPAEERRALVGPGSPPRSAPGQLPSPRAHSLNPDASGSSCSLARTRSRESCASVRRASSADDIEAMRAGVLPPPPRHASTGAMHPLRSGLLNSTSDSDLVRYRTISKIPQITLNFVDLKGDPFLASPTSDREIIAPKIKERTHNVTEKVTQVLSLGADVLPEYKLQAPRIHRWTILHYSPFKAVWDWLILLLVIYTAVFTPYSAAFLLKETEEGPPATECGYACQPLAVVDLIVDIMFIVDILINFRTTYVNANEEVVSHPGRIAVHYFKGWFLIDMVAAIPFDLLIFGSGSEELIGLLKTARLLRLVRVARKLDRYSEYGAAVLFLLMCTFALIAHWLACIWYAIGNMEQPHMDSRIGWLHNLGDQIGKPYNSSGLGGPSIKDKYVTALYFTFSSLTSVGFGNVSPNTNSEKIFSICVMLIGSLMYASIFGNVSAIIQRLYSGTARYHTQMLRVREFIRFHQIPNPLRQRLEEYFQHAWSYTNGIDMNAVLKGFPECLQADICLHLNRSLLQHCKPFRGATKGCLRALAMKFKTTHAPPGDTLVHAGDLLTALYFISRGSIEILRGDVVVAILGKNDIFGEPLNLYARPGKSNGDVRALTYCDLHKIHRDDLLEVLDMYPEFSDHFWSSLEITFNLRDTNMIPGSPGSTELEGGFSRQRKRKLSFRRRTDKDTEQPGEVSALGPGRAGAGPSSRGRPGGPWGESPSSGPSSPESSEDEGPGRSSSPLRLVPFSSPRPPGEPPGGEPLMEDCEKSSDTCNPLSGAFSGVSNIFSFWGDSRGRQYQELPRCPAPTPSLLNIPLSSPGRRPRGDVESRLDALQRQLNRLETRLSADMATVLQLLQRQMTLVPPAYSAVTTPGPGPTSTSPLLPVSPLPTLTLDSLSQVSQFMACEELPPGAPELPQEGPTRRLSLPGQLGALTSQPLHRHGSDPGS
Voltage-gated inwardly rectifying potassium channel KCNH2, sequence (Q12809 whole entry): as above
C-C chemokine receptor type 2, sequence (P51683 whole entry): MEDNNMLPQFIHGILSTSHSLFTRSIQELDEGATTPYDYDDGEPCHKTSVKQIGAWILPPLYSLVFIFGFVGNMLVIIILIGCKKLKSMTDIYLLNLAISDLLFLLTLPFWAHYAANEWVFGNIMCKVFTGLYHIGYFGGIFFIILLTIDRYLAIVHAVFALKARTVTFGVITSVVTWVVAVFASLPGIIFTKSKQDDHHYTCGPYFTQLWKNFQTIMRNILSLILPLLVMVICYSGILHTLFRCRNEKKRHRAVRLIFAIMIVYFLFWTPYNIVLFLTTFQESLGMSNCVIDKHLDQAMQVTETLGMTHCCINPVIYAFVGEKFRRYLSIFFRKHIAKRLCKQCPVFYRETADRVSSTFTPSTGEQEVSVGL
C-C chemokine receptor type 5 (Homo sapiens), sequence (P51681 whole entry, looked up): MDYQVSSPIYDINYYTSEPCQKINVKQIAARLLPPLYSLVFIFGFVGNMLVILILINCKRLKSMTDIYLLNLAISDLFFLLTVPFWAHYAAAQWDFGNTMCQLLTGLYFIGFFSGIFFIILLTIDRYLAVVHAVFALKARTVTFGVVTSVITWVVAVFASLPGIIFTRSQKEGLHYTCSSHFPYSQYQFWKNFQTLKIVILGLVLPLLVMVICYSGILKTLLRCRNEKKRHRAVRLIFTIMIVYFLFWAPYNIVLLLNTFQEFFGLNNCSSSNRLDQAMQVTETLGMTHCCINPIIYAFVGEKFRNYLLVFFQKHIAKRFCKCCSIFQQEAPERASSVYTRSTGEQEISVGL
C-X-C chemokine receptor type 4 (Homo sapiens), sequence (P61073 whole entry): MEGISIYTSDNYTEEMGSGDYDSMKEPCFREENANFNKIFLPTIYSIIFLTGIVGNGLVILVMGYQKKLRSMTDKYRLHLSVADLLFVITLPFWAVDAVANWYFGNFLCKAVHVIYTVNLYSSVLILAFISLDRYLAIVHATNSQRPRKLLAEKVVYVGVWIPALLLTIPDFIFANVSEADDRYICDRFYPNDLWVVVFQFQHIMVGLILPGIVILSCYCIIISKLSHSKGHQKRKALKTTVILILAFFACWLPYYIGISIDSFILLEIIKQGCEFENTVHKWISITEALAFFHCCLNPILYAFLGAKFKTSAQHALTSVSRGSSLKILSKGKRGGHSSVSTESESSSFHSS

Compound: COc1ccc([C@]2(O)CC[C@H](N3CC(NC(=O)CNC(=O)c4cccc(C(F)(F)F)c4)C3)CC2)cn1
Activity (Cavia porcellus [1]): 6% | Activity (Cavia porcellus [2]): Dose-dependent effect

Compound: COc1ccc([C@]2(O)CC[C@H](N3CC(NC(=O)CNC(=O)c4cccc(C(F)(F)F)c4)C3)CC2)nc1
inhibition at 5 min, 3 µM (hERG (KCNH2)): 30% | IC50 [3]: 25 µM

Compound: CSc1ncc([C@]2(O)CC[C@H](N3CC(NC(=O)CNC(=O)c4cccc(C(F)(F)F)c4)C3)CC2)s1
inhibition at 5 min, 3 µM (hERG (KCNH2)): 77% | IC50 [3]: 6 µM

Ki [8]: 9.6 µM | AUC(0-t) [9]: 416 ng·h/mL | Cmax [10]: 100 ng/mL | bioavailability [11]: 15.3% | AUC(0-t) [12]: 204 ng·h/mL | Cmax [13]: 74 ng/mL | bioavailability [14]: 19% | AUC(0-t) [15]: 3060 ng·h/mL | Cmax [16]: 740 ng/mL | bioavailability [17]: 25.4% | AUC(0-t) [18]: 5890 ng·h/mL | Cmax [19]: 1620 ng/mL | bioavailability [20]: 70.2% | inhibition [21]: inactive | inhibition [22]: inactive | inhibition [23]: inactive | inhibition [24]: inactive | inhibition [25]: inactive | inhibition [26]: inactive | inhibition [27]: inactive | inhibition [28]: inactive | concentration [32]: 26 µM
Compound: O=C(CNC(=O)c1cccc(C(F)(F)F)c1)NC1CN([C@H]2CC[C@@](O)(c3cncs3)CC2)C1 [JNJ-41443532]
Activity (Canis familiaris [4]): Non-toxic | Activity (Canis familiaris [5]): Non-toxic | inhibition in vivo at 10 mg/kg (Mus musculus [6]): 89% | ED50 (Mus musculus [7]): 3 mg/kg | inhibition (Mus musculus [7]): Dose-dependent effect | Activity (Canis familiaris [29]): Non-toxic | Activity (Canis familiaris [30]): Non-toxic | Activity (Cavia porcellus [31]): Non-toxic
